# Many of the other results were omitted from the sample, so hits are more common in it than they were.
# IDH1 mut inh: blocks human IDH1 R132H reductase activity; inhibition, % at 10 µM; actives 0.18% (n = 70,000); O75874; diaphorase/resazurin fluorescence, 60 min; AID 624101; in the data active means inhibition above about 34%;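 further: 0% = DMSO and 100% = no enzyme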
# Pf Dd2 inh: P. falciparum Dd2 growth inhibition. SYBR Green, 72 h; active compounds read low. activity change, % at 10 µM. actives 2.3% (n = 94,000); in the data active means activity change below about -80%
# KDM4C inh: KDM4C (human) demethylase inhibition; actives 0.15% (n = 96,000); GST-KDM4C 2-372, H3K9me3 peptide, LANCE TR-FRET; Q9H3R0; inhibition, % at 12.5 µM;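 active means mean replicate inhibition above about 25%, with at least 55% of replicates also reaching it, limit read from the data, passing the limit was not always enough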
# Target sequence (Q9H3R0 2-372 limits assumed): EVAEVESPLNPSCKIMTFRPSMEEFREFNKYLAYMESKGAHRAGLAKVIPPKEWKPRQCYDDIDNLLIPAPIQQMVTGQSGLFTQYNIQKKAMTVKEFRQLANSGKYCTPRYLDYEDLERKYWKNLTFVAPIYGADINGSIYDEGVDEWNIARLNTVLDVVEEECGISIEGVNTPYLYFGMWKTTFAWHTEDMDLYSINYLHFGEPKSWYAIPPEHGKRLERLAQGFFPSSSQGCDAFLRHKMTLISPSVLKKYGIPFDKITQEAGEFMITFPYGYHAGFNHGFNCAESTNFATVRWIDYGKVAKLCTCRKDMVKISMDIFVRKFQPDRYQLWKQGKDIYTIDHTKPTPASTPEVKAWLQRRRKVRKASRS
#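 Assay system: GST-GASC-1 enzyme fragment 2-372 | Amount: 10 nM enzyme | Medium: HEPES buffer, pH 7.5, plus ascorbate | Reagent: H3K9me3 peptide substrate, Fe(II), 2-oxoglutarate | Doses: Single-point compound screen | Incubation: 30 min demethylation and 1 h detection at room temperature | Measured by: LANCE TR-FRET, excitation 340 nm, emissions 618 and 671 nm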
# Numbers without * were called inactive; ? = inconclusive; . = no result given; ! = not active in a repeat.
SMILES,IDH1 mut inh,Pf Dd2 inh,KDM4C inh
C[C@H]1CN([C@@H](C)CO)S(=O)(=O)c2ccc(/C=C/c3ccccc3)cc2O[C@H]1CN(C)CC1CC1,-1,-84*,-4
N#Cc1cccc(-c2ccc([C@@H]3[C@@H](CO)N4CCCCN(C(=O)Nc5ccc(F)cc5)C[C@@H]34)cc2)c1,.,4,0
C[C@@H]1CCCCO[C@@H](CN(C)Cc2ccccc2)[C@H](C)CN([C@H](C)CO)C(=O)c2cc(NC(=O)Nc3ccc4c(c3)OCO4)ccc2O1,1,-79,16
C[C@H](CO)N1C[C@H](C)[C@@H](CN(C)Cc2ccc(C(=O)Nc3ccccc3N)cc2)Oc2c(NC(=O)Nc3ccc(F)cc3)cccc2C1=O,.,-85*,-2
C[C@@H]1CN([C@@H](C)CO)C(=O)c2c(c3ccccc3n2C)-c2ccccc2CO[C@@H]1CN(C)C(=O)Nc1cccc(Cl)c1Cl,.,-92*,-3
Cc1ccc(S(=O)(=O)Nc2ccc3c(c2)C(=O)N([C@H](C)CO)C[C@H](C)[C@@H](CN(C)C(=O)Nc2cccc4ccccc24)OCCCC[C@H](C)O3)cc1,.,-72,-1
CCCNC(=O)N1[C@H](CO)[C@@H](c2ccc(-c3ccccc3F)cc2)[C@@H]1C#N,.,-16,1
C[C@H](CO)N1C[C@H](C)[C@H](CN(C)Cc2ccc(C(=O)Nc3ccccc3N)cc2)Oc2c(NC(=O)C3CCCCC3)cccc2C1=O,.,?,-1
C[C@H]1CN([C@@H](C)CO)S(=O)(=O)c2ccc(/C=C/c3ccccc3)cc2O[C@H]1CN(C)Cc1cccnc1,.,-82*,-3
Cc1noc(C)c1S(=O)(=O)Nc1ccc2c(c1)C(=O)N([C@@H](C)CO)C[C@H](C)[C@@H](CN(C)Cc1ccc3c(c1)OCO3)O2,0,-6,0
CCCN1C[C@@H](C)[C@@H](OC)CN(C)C(=O)c2ccc(NC(=O)Nc3ccccc3F)cc2OC[C@@H]1C,0,-24,0
CCCN(C)C[C@@H]1Oc2cc(C#Cc3ccccc3OC)ccc2S(=O)(=O)N([C@H](C)CO)C[C@@H]1C,0,-84*,-2
COc1ccc2c3c(n(C)c2c1)[C@@H](CO)N(C(=O)C1CC1)CC31CCN(C(=O)CN(C)C)CC1,.,-84*,0
CC(=O)c1ccc(NC(=O)CSc2nnc(-c3ccccc3)n2-c2ccccc2)cc1,0,.,.
Cc1noc(C)c1S(=O)(=O)N(C)C[C@H]1Oc2c(NS(C)(=O)=O)cccc2C(=O)N([C@@H](C)CO)C[C@H]1C,-2,-12,-1
COc1ccccc1NC(=O)N(C)C[C@@H]1OCc2ccccc2-c2c(n(C)c3ccccc23)C(=O)N([C@H](C)CO)C[C@H]1C,2,-39,9
COc1ccc2c3c(n(C)c2c1)[C@H](CO)N(C(C)=O)CC31CN(C(=O)c2ccccc2)C1,.,13,0
CN1c2ccc(-c3cccc(C#N)c3)cc2[C@H]2[C@H](CCN2C(=O)C2CCC2)[C@@H]1CO,.,-25,-1
C[C@@H]1CCCCO[C@H](CN(C)Cc2ccc(C(F)(F)F)cc2)[C@@H](C)CN([C@@H](C)CO)C(=O)c2cc(NC(=O)CCCN(C)C)ccc2O1,.,-88*,1
COc1cccc(NC(=O)N(C)C[C@H]2Oc3cc(C#Cc4ccccc4)ccc3S(=O)(=O)N([C@H](C)CO)C[C@H]2C)c1,.,-74,.
CCCN(C)C[C@@H]1OCCCC[C@H](C)Oc2ccc(NC(=O)Nc3ccc(C(F)(F)F)cc3)cc2C(=O)N([C@H](C)CO)C[C@@H]1C,.,-77,-3
COC(=O)CN(c1ccc(Cl)c(C(F)(F)F)c1)S(=O)(=O)c1ccc(C)cc1,0,.,.
COc1ccc(NC(=O)Nc2ccc3c(c2)C(=O)N([C@@H](C)CO)C[C@@H](C)[C@@H](CN(C)Cc2ccc(Cl)c(Cl)c2)OCCCC[C@@H](C)O3)cc1,3,-80*,0
COc1ccc(CN(C)C[C@H]2OCCCC[C@@H](C)Oc3ccc(NS(=O)(=O)c4ccc(OC)cc4)cc3C(=O)N([C@H](C)CO)C[C@H]2C)cc1,.,-87*,-2
COc1cccc(C#Cc2cnc3c(c2)C(=O)N([C@@H](C)CO)C[C@@H](C)[C@@H](CN(C)C(=O)C2CCCCC2)O3)c1,0,0,-1
SMILES,IDH1 mut inh,Pf Dd2 inh,KDM4C inh
Cc1noc(C)c1NC(=O)N(C)C[C@@H]1Oc2ccc(NS(=O)(=O)c3cn(C)cn3)cc2CC(=O)N([C@@H](C)CO)C[C@H]1C,3,40,-1
C/C=C/c1ccc([C@H]2[C@@H](CO)N(Cc3cncnc3)C23CN(C(=O)CC2CC2)C3)cc1,.,-35,1
Cc1noc(C)c1NC(=O)N(C)C[C@H]1Oc2ccc(NC(=O)C3CC3)cc2CC(=O)N([C@@H](C)CO)C[C@H]1C,-1,-83*,2
C[C@H](CO)N1C[C@H](C)[C@H](CN(C)S(=O)(=O)c2ccc(F)cc2)Oc2cc(C#Cc3ccncc3)ccc2S1(=O)=O,1,-84*,-6
O=C(CN1CCOCC1)N[C@H]1CC[C@@H](CCn2cc(C3CCCCC3)nn2)O[C@@H]1CO,0,7,7
COc1ccc(NC(=O)Nc2ccc3c(c2)C(=O)N([C@@H](C)CO)C[C@H](C)[C@H](CN(C)S(=O)(=O)c2ccc(OC)cc2)OCCCC[C@@H](C)O3)cc1,.,-88*,0
C[C@H]1CN([C@@H](C)CO)C(=O)c2cc(/C=C/c3ccccc3)cnc2O[C@@H]1CN(C)C(=O)c1cccc(F)c1,0,-83*,2
C[C@H]1CN([C@@H](C)CO)C(=O)c2cccc(NC(=O)c3nc4ccccc4s3)c2O[C@@H]1CN(C)Cc1ccc(C(F)(F)F)cc1,.,-45,-2
c1ccc(CN2C[C@@H]3N[C@H](C2)C3c2ccc(-c3ccccc3)cc2)cc1 (stereo not given in full),.,21,-3
COc1ccccc1NC(=O)N[C@H]1CC[C@@H](CCn2cc(-c3ccccc3OC)nn2)O[C@@H]1CO,-1,-22,1
C/C=C/c1ccc(C2[C@@H]3CN(Cc4ccc5c(c4)OCO5)C[C@H]2N3)cc1 (stereo not given in full),.,-94*!,1
O=C(C[C@H]1CC[C@@H]2[C@H](COC[C@H](O)CN2Cc2ccccc2F)O1)N1CCc2ccccc2C1,.,-16,-1
Cc1nc(SCC(=O)NCc2ccccc2)n[nH]1,1,.,.
C[C@H]1CCCCO[C@H](CN(C)S(=O)(=O)c2ccc(Cl)cc2)[C@@H](C)CN([C@@H](C)CO)C(=O)c2cc(NC(=O)Cc3ccccc3)ccc2O1,.,-81*,1
C[C@@H]1CCCCO[C@H](CN(C)S(=O)(=O)c2ccccc2)[C@H](C)CN([C@@H](C)CO)C(=O)c2cc(NS(=O)(=O)c3ccc(F)cc3)ccc2O1,0,-32,11
CCc1nc(N2[C@H](C#N)[C@H](c3ccccc3-c3ccccc3F)[C@@H]2CO)sc1C,.,-81*,4
CCCN(C)C[C@H]1Oc2cc(C#Cc3ccccc3OC)ccc2S(=O)(=O)N([C@H](C)CO)C[C@H]1C,-3,-81*,-2
